Six compounds from BindingDB's records for doi:10.1021/jm100062h (Ferrara University, 2010) can be followed below.

As a reminder, the IC50 is the concentration at which inhibition is half-maximal. Usually EC50 stands for the concentration needed to bring the measured effect to its halfway point. The low end stands for greater potency, the high end for weaker potency.

The target in one test is T1, Transient receptor potential cation channel subfamily A member 1 (Homo sapiens, UniProt O75762). The experiment in a line: Antagonist activity at human TRPA1 channel expressed in CHO cells assessed as inhibition of cinnamaldehyde-induced intracellular calcium influx. Background: Calcium flux is commonly read through the fluorescence of an indicator in the cells.
T1 sequence (O75762 whole entry): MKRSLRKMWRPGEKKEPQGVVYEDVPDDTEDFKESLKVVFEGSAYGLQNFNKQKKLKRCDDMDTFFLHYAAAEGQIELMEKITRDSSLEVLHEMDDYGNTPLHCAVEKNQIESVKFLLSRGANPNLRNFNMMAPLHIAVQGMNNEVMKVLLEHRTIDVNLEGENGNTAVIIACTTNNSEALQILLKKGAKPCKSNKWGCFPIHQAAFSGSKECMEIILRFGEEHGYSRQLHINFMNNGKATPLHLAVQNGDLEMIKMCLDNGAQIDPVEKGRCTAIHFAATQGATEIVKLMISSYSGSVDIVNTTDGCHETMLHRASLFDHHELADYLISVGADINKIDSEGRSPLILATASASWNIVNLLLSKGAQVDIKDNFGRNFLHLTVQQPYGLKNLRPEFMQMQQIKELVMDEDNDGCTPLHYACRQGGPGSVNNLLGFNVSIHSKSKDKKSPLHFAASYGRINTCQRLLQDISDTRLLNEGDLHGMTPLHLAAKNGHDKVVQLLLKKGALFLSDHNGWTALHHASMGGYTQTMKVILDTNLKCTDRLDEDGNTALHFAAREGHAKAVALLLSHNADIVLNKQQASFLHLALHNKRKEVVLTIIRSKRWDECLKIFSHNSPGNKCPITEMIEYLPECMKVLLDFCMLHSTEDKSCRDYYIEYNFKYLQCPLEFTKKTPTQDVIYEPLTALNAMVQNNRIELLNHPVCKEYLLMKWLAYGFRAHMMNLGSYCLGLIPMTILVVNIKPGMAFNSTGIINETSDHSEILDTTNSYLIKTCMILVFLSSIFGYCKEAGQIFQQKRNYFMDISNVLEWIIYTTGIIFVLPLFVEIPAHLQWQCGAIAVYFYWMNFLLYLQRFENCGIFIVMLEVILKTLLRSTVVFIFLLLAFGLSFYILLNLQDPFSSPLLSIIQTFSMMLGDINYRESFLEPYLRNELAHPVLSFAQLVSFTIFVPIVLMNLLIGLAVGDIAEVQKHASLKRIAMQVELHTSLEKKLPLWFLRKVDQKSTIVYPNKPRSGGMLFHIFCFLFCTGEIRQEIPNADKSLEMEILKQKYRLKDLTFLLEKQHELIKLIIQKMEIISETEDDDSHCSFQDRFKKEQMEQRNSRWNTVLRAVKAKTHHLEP
For `CCC(N=O)C(C)=Cc1cncc2ccccc12` (stereo unspecified) [1-(isoquinolin-4-yl)-2-methylpent-1-en-3-one oxime], the IC50 was > 100 µM.
`CCC(N=O)C(C)=Cc1cnccc1C` (stereo unspecified) [2-methyl-1-(4-methylpyridin-3-yl)pent-1-en-3-one oxime]: the IC50 was > 100 µM.
In the case of `CCC(N=O)C(C)=Cc1ccc(C(F)(F)F)nc1` (stereo unspecified) [2-methyl-1-(6-(trifluoromethyl)pyridin-3-yl)pent-1-en-3-one oxime], the IC50 is > 100 µM.
Same read-out and setting: under `CCC(N=O)C(C)=Cc1ccc(C)nc1` (stereo unspecified) [2-methyl-1-(6-methylpyridin-3-yl)pent-1-en-3-one oxime] stands > 100 µM; under `CCC(N=O)C(C)=Cc1cnc2ccccc2c1` (stereo unspecified) [2-methyl-1-(quinolin-3-yl)pent-1-en-3-one oxime], > 100 µM.

The target of another test is T1, Transient receptor potential cation channel subfamily A member 1. The experiment in a line: Activation of TRPA1 channel. The method, boiled down:
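Cell lines transfected with TRPA1 and loaded with a calcium-sensitive dye, read on FLIPR. Calcium influx is counted as the change in fluorescence above background. Each material was tested by preincubation or by direct addition. Calcium counts are expressed as a percentage of the control calcium count.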
For `CC(C)[C@@H]1CC[C@@H](C)C[C@H]1O`, a half-maximal effect (EC50) was put at 28.4 µM. That is a double-digit micromolar value.
